In ChEMBL document CHEMBL2176891, “Structural investigation of anti-Trypanosoma cruzi 2-iminothiazolidin-4-ones allows the identification of agents with efficacy in infected mice” (J Med Chem, 2012):
Calls of active or inactive are those of the source. The calls are words filed in the database; no cut-off is given here.

Experiments:
Trypanosoma cruzi [1] = test: Antitrypanosomal activity against Trypanosoma cruzi; assay type: functional, organism-based
[2] = biological target: Cruzipain (Trypanosoma cruzi) (UniProt P25779); test: (§1) Inhibition of Trypanosoma cruzi recombinant cruzain using Z-FR-AMC as substrate at 20 uM preincubated for 10 mins before substrate addition
Cruzipain (Trypanosoma cruzi), sequence (P25779 123-467 limits assumed): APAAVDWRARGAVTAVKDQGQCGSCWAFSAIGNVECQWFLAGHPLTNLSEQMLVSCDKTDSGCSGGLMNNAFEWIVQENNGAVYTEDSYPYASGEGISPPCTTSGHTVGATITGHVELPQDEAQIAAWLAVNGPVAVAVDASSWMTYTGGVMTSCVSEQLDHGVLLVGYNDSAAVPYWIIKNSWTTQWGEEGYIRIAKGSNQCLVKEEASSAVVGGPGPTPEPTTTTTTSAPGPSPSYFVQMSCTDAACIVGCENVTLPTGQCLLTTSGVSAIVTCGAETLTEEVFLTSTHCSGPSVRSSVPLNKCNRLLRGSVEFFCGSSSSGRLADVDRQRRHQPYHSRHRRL

Cruzipain [3] = biological target: T1, Cruzipain (Trypanosoma cruzi, UniProt P25779); test: as §1
T1 sequence (P25779 whole entry): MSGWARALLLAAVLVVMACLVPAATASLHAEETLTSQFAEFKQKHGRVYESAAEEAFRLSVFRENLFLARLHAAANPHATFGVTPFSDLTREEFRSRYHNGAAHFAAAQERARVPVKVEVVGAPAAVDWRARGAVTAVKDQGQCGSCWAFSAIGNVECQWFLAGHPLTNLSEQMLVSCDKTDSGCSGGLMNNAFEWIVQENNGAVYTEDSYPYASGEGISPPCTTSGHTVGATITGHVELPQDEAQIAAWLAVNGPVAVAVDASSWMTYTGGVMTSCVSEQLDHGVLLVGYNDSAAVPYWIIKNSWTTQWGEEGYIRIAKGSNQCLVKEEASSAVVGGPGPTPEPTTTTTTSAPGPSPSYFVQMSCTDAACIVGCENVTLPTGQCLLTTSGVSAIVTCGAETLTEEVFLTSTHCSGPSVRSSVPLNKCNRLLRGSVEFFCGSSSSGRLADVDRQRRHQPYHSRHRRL

[4] = Cytotoxicity against BALB/c mouse splenocytes assessed as highest nontoxic concentration by measuring [3H]-thymidine incorporation after 24 hrs by beta-radiation counting; assay type: cell-based, Splenocyte; details: for MNTC at 24 h: mouse, splenocytes, read-out: Activity; for highest nontoxic concentration: Mus musculus, Splenocyte, read-out: IC50
How it was run: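 BALB/c splenocytes, 5 × 10⁶ cells/well in RPMI-1640 with 10% FBS. Compound in DMSO at 1.0, 10 and 100 μg/mL or more, triplicate; untreated and saponin controls. 24 h at 37 °C, 5% CO₂. 1.0 μCi ³H-thymidine added, incorporation read by β-counting as % of untreated. Highest nontoxic concentration estimated.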

Trypanosoma cruzi [5] = test: Antitrypanosomal activity against trypomastigotes of Trypanosoma cruzi Y infected in LLC-MK2 cells assessed as parasite motility after 24 hrs; assay type: functional, organism-based; details: LLC-MK2, 24 h
How it was run: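 Y strain bloodstream trypomastigotes taken from LLC-MK2 culture supernatant, 4 × 10⁵ cells/well. Five compound concentrations (DMSO), triplicate, 24 h at 37 °C, 5% CO₂. Viable parasites judged by motility in a Neubauer chamber. Inhibition calculated relative to untreated culture; IC50 by nonlinear regression.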

[6] = Antiproliferative activity against concanavalin A-stimulated BALB/c mouse splenocytes after 72 hrs by AlamarBlue assay; assay type: cell-based; details: Splenocyte
How it was run: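 Splenocytes from BALB/c mice at 5 × 10⁶ cells/well in RPMI-1640 with 10% FBS, stimulated with 2.0 μg/mL concanavalin A. Compounds in DMSO, six concentrations in triplicate. Controls: con A alone, no con A, and con A plus 0.01 μg/mL cyclosporin A. 72 h at 37 °C, 5% CO₂. AlamarBlue for 1 h, fluorescence ex 530/em 590 nm. IC50 by nonlinear regression.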

[7] = Selectivity index, ratio of IC50 for concanavalin A-stimulated BALB/c mouse splenocytes to IC50 for trypomastigotes of Trypanosoma cruzi Y infected in mouse peritoneal macrophages
How it was run: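 Ratio of splenocyte IC50 to IC50 against intracellular parasites in Y strain-infected peritoneal macrophages (4-day assay).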

Cathepsin S = Cathepsin S (Homo sapiens, UniProt P25774); test: Inhibition of recombinant cathepsin S using ZFR-pNA as substrate preincubated for 45 mins
Cathepsin S, sequence (P25774 whole entry): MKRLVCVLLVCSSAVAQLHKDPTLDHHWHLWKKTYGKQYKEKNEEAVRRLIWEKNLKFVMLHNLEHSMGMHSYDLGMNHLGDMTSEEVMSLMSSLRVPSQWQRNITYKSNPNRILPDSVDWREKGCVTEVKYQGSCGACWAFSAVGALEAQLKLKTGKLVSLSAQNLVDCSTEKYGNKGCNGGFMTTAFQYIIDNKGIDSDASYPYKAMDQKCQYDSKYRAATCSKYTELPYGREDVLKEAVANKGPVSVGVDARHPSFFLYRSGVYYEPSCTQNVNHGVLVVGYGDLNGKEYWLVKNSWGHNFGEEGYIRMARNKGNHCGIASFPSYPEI
How it was run: (§2)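 Recombinant cathepsin L or S activated with 1 mM DTT in 0.1 M acetate pH 5.5. Preincubated 45 min at room temperature with compound in phosphate buffer with 0.1% BSA, 1 mM EDTA and 0.001% Tween. Z-FR-pNA added, reaction 5 min; final 30 nM enzyme and 5.0 μM substrate. Triplicate runs; IC50 from at least seven concentrations.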

Trypanosoma cruzi [8] = test: Antitrypanosomal activity against trypomastigotes of Trypanosoma cruzi Y infected in mouse peritoneal macrophages assessed as reduction of intracellular parasite level after 4 days; assay type: functional, organism-based; details: 96 h
How it was run: (§3)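 Peritoneal exudate macrophages, 2 × 10⁵/well on coverslips, infected with Y strain trypomastigotes at 10 parasites per macrophage for 2 h, then washed. Compound in DMSO added for 6 h, medium replaced, culture continued 4 days. After methanol fixation and Giemsa staining, 100 cells per slide counted for % infected macrophages and amastigotes per cell. IC50 based on % infected cells versus untreated.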

Procathepsin L [9] = biological target: T2, Procathepsin L (Homo sapiens, UniProt P07711); test: Inhibition of recombinant cathepsin L using ZFR-pNA as substrate at 100 uM preincubated for 45 mins; how it was run: as §2
Target sequence in this assay (P07711 114-333 limits assumed): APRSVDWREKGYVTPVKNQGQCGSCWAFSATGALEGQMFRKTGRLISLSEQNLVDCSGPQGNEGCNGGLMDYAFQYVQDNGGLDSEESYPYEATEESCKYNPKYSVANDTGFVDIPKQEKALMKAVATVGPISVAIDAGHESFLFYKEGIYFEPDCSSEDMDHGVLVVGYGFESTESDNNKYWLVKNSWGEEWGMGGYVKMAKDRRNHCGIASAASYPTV

Procathepsin L [10] = biological target: T2, Procathepsin L; test: Inhibition of recombinant cathepsin L using ZFR-pNA as substrate preincubated for 45 mins; how it was run: as §2
Target sequence in this assay (P07711 whole entry): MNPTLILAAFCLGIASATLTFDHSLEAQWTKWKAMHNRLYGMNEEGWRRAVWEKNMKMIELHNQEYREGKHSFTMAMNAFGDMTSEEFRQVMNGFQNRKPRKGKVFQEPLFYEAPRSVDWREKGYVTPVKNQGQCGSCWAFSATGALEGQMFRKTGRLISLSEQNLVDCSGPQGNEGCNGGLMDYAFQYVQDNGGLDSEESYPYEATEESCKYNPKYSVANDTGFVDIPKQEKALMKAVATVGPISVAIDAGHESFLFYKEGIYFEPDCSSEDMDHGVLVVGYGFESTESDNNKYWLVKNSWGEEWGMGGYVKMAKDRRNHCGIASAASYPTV

Trypanosoma cruzi [11] = test: Antitrypanosomal activity against epimastigotes of Trypanosoma cruzi Y in axenic culture assessed as parasite motility after 11 days; details: 264 h
Trypanosoma cruzi [12] = test: Antitrypanosomal activity against trypomastigotes of Trypanosoma cruzi Y infected in BALB/c mouse assessed as reduction of blood parasite level at 250 umol/kg, po qd for 5 days; assay type: functional; design: scale not given: the % may be the effect or the level left
How it was run: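 Female BALB/c mice, 6–8 weeks old, infected ip with 10⁴ Y strain bloodstream trypomastigotes in saline; six mice per group. From day 5 postinfection, 250 μmol/kg given orally by gavage once daily for 5 days. Fresh-blood parasitemia counted in a hemocytometer. Reduction = (vehicle − treated)/vehicle × 100, using day 5 of treatment; two independent experiments.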

Mus musculus [13] = test: Toxicity in BALB/c mouse assessed as reduction in body weight at 250 umol/kg, po qd for 5 days; assay type: organism-based; details: in vivo, 120 h
Trypanosoma cruzi [14] = test: Antitrypanosomal activity against trypomastigotes of Trypanosoma cruzi Y infected in mouse peritoneal macrophages assessed as reduction of intracellular parasite level at 10 uM after 4 days; assay type: functional, organism-based; how it was run: as §3
Trypanosoma cruzi [15] = test: Antitrypanosomal activity against epimastigotes of Trypanosoma cruzi Y assessed as reduction of proteolytic activity using gelatin as substrate after 48 hrs by zymography assays
Trypanosoma cruzi [16] = test: Induction of ultrastructural alteration of trypomastigotes of Trypanosoma cruzi Y at 3.9 uM by scanning electron microscopy; assay type: functional, organism-based
How it was run: (§4)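 Y strain bloodstream trypomastigotes and infected macrophages exposed to 3.9 μM compound, then examined by transmission and scanning electron microscopy.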

Trypanosoma cruzi [17] = test: Inhibition of trypomastigotes of Trypanosoma cruzi Y invasion to mouse peritoneal macrophages at 50 uM […]; assay type: functional, organism-based
Cruzipain [18] = biological target: T1, Cruzipain; test: Inhibition of Trypanosoma cruzi recombinant cruzain using Z-FR-AMC as substrate preincubated for 10 mins before substrate addition; details: read-out: IC50
How it was run: (§5)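 Recombinant cruzain preincubated 10 min at room temperature with compound (DMSO) in phosphate buffer containing EDTA, 100 mM NaCl and DTT. Z-FR-AMC then added; final 0.5 nM enzyme and 2 μM substrate. Fluorescence read at 1, 5 and 10 min; % inhibition versus no-inhibitor control. Single-point values are triplicate means; IC50 by nonlinear regression from multiple concentrations. Some runs used 0.01% Triton X-100.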

Mus musculus [19] = test: Toxicity in BALB/c mouse assessed as mortality at 250 umol/kg, po qd for 5 days; assay type: organism-based; details: in vivo, 120 h
How it was run: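 Female BALB/c mice, 6–8 weeks old, were infected i.p. with 10⁴ Y strain bloodstream trypomastigotes in saline and randomly grouped, six per group. From day 5 postinfection, drug was given orally by gavage at 250 μmol/kg once daily for five consecutive days. Blood parasites were counted by hemocytometer, and survival was followed for one month. Untreated and benznidazole-treated infected mice served as controls.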

Trypanosoma cruzi [20] = test: Induction of ultrastructural alteration of trypomastigotes of Trypanosoma cruzi Y at 3.9 uM by transmission electron microscopy; assay type: functional, organism-based; how it was run: as §4
[21] = biological target: Cruzipain (Trypanosoma cruzi) (UniProt P25779); test: Inhibition of Trypanosoma cruzi recombinant cruzain using Z-FR-AMC as substrate at 20 uM preincubated for 10 mins before substrate addition in presence of 0.01% of Triton X-100; how it was run: as §5

Row | inhibition [2] | SMILES | MNTC at 24 h [4] | IC50 (Trypanosoma cruzi [5]) | IC50 [6] | Ratio IC50 [7] | highest nontoxic concentration [4] | IC50 (Cathepsin S) | IC50 (Trypanosoma cruzi [8]) | inhibition (Procathepsin L [9]) | IC50 (Procathepsin L [10]) | IC50 (Trypanosoma cruzi [11]) | Activity (Trypanosoma cruzi [12]) | Activity (Trypanosoma cruzi [14]) | other results
1 | inactive | C/C(COc1ccccc1)=N\Nc1nc(-c2ccccc2)cs1 | 50 µg/mL | 19.6 µM |  |  |  |  |  |  |  |  |  |  | IC50 (Cruzipain [3]): > 20 µM
2 | 0% | C/C(COc1ccccc1)=N\N=C1/NC(=O)CS1 | > 100 µg/mL | 19 µM | 98 µM | 10 | > 200 µM | > 100 µM | 19.5 µM | 1% | > 100 µM | 23.2 µM |  |  | 

More lines, now with the values behind:

Row | SMILES | inhibition [2] | MNTC at 24 h [4] | IC50 (Trypanosoma cruzi [5]) | IC50 [6] | Ratio IC50 [7] | highest nontoxic concentration [4] | IC50 (Cathepsin S) | IC50 (Trypanosoma cruzi [8]) | inhibition (Procathepsin L [9]) | IC50 (Procathepsin L [10]) | IC50 (Trypanosoma cruzi [11]) | Activity (Trypanosoma cruzi [12]) | Activity (Trypanosoma cruzi [14]) | other results
3 | Cc1ccc(SC/C=N/N=C2\NC(=O)C(C)S2)cc1 (configuration not stated) |  |  |  |  |  |  |  |  |  |  |  |  |  | IC50 (Trypanosoma cruzi [1]): 80.4 µM
4 | C/C(COc1ccccc1)=N\N=C1\SC(C(C)C)C(=O)N1c1ccccc1 (racemic) | 78% | > 100 µg/mL | 6.1 µM | > 262 µM | 25 | > 262 µM | > 100 µM | 10.1 µM | 10% | > 100 µM | 4.9 µM | 89.6% | Active | Activity (Mus musculus [13]): Non-toxic; Activity (Trypanosoma cruzi [15]): Dose-dependent effect; Activity (Trypanosoma cruzi [16]): Active; inhibition (Trypanosoma cruzi [17]): Active; IC50 (Cruzipain [18]): 6.6 µM; Activity (Mus musculus [19]): Non-toxic; Activity (Trypanosoma cruzi [20]): Active; inhibition [21]: 81%
5 | O=C(Cn1ccnc1[N+](=O)[O-])NCc1ccccc1 [BENZNIDAZOLE] |  |  | 6.2 µM |  |  |  |  | 13.9 µM |  |  | 6.6 µM | >99% | Active | 
